From ChEMBL document CHEMBL4152356, “Amphipathic sulfonamidobenzamides mimicking small antimicrobial marine natural products; investigation of antibacterial and anti-biofilm activity against antibiotic resistant clinical isolates” (Bioorg Med Chem, 2018)

Legend:
Bacillus subtilis = experiment: Antibacterial activity against Bacillus subtilis 168 ATCC 23857 after 48 hrs by microdilution method; assay type: functional; settings: subsp. subtilis str. 168 ATCC 23857, 48 h
How it was run: (§1)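 Broth microdilution (CLSI M07-A9, modified) in Mueller-Hinton broth; inoculum about 2.5-3 × 10^4 cells/ml mixed 1:1 with serial compound dilutions. Stock solutions in up to 100% DMSO, final DMSO ≤1%. Incubated 35 °C for 48 h.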

MRC5 = experiment: Cytotoxicity against human MRC5 cells after 72 hrs by MTS assay; assay type: cell-based; settings: MRC5, 72 h
How it was run: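 MRC-5 lung fibroblasts in DMEM with 10% FBS, 37 °C, 5% CO2; seeded at 4000 cells/well, adhered 24 h, medium replaced. Two-fold dilutions up to 100 µg/ml for 72 h, then MTS for 1 h and absorbance at 485 nm. Controls were 1% DMSO (negative) and 0.5% Triton X-100 (positive). EC50 is the concentration giving 50% inhibition of survival.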

Staphylococcus aureus [1] = experiment: Antibacterial activity against Staphylococcus aureus ATCC 9144 after 48 hrs by microdilution method; assay type: functional; settings: ATCC 9144, 48 h; how it was run: as §1
[2] = system: Staphylococcus epidermidis; experiment: Antibacterial activity against methicillin resistant Staphylococcus epidermidis RP62A ATCC 35984/CCUG 31568 after 48 hrs by microdilution method; assay type: functional; settings: RP62A ATCC 35984/CCUG 31568, 48 h
How it was run: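 Broth microdilution (modified CLSI M07-A9) against the MRSE reference strain. Inoculum of about 2.5-3 × 10^4 cells/ml in Mueller-Hinton broth mixed 1:1 with serial compound dilutions; final DMSO ≤1%. Incubated 35 °C, 48 h.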

[3] = system: Corynebacterium glutamicum; experiment: Antibacterial activity against Corynebacterium glutamicum ATCC 13032 after 48 hrs by microdilution method; assay type: functional; settings: ATCC 13032, 48 h; how it was run: as §1
Escherichia coli [4] = experiment: Antibacterial activity against Escherichia coli ATCC 25922 after 48 hrs by microdilution method; assay type: functional; settings: ATCC 25922, 48 h; how it was run: as §1
[5] = Selectivity index, ratio of EC50 for human RBC to MIC for methicillin resistant Staphylococcus epidermidis RP62A ATCC 35984/CCUG 31568; assay type: toxicity; settings: human red blood cells (RBC), read-out: Selectivity Index
How it was run: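 SI = hemolytic EC50 / MRSE MIC. Hemolysis: washed human RBCs (heparinized blood, healthy adult donor) at 10% in PBS pH 7.4, mixed 9:1 with serial compound dilutions, 37 °C for 1 h. 0.05% Triton X-100 set 100% lysis, 0.5% DMSO set baseline. MIC from MHB microdilution, 35 °C, […].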

Erythrocyte = experiment: Hemolytic activity against human RBC measured after 1 hr; assay type: cell-based
How it was run: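 Washed human RBCs from a healthy donor (heparinized) at 10% in PBS pH 7.4, mixed 9:1 with serial compound dilutions, 37 °C for 1 h. Baseline set by 0.5% DMSO in 50% PBS, 100% lysis by 0.05% Triton X-100. EC50 is the concentration giving 50% lysis.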

Pseudomonas aeruginosa [6] = experiment: Antibacterial activity against Pseudomonas aeruginosa PAO1 DSM 19880 ATCC 15692 after 48 hrs by microdilution method; assay type: functional; settings: PAO1 DSM 19880 ATCC 15692, 48 h; how it was run: as §1
Klebsiella pneumoniae = experiment: Antibacterial activity against Klebsiella pneumoniae clinical isolates after 24 hrs by microdilution method; assay type: functional
How it was run: (§2)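 Clinical isolate screen by broth microdilution with about 1-1.2 × 10^6 cells/ml and 24 h incubation. MIC is the lowest concentration with no growth. For isolate collections, MIC90 is the MIC inhibiting ≥90% of isolates. Multidrug resistance was defined as resistance to at least […] antimicrobial class.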

[7] = system: Staphylococcus epidermidis; experiment: Antibiofilm activity against Staphylococcus epidermidis RP62A ATCC 35984/CCUG 31568 incubated for 24 +/- 2 hrs by crystal violet staining based assay; assay type: functional
How it was run: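 Mature S. epidermidis RP62A biofilms: filtered overnight TSB culture adjusted to 2 McFarland, diluted in TSB with 1% glucose to about 6 × 10^6 CFU/ml, grown 24 ± 2 h at 37 °C static, then PBS-washed. Compounds in 50% TSBglu added for 24 ± 2 h at 37 °C. Biomass given as % of untreated control; ≥90% eradication threshold. Compounds tested at 2x, 5x and 10x MIC, 4-8 parallels on 2-3 plates, highest and lowest values excluded.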

Pseudomonas aeruginosa [8] = experiment: Antibacterial activity against Pseudomonas aeruginosa clinical isolates after 24 hrs by microdilution method; assay type: functional; how it was run: as §2
Enterococcus sp. = experiment: Antibacterial activity against Enterococcus sp. clinical isolates after 24 hrs by microdilution method; assay type: functional; how it was run: as §2
Staphylococcus aureus [9] = experiment: Antibacterial activity against Staphylococcus aureus clinical isolates after 24 hrs by microdilution method; assay type: functional; how it was run: as §2
Escherichia coli [10] = experiment: Antibacterial activity against Escherichia coli clinical isolates after 24 hrs by microdilution method; assay type: functional; how it was run: as §2

Compound	MIC (Bacillus subtilis) [µg/mL]	EC50 (MRC5) [µg/mL]	MIC (Staphylococcus aureus [1]) [µg/mL]	MIC [2] [µg/mL]	MIC [3] [µg/mL]	MIC (Escherichia coli [4]) [µg/mL]	selectivity ratio [5]	EC50 (Erythrocyte) [µg/mL]	MIC (Pseudomonas aeruginosa [6]) [µg/mL]	MIC (Klebsiella pneumoniae) [µg/mL]	MBIC=>90 [7] [µg/mL]	MIC (Pseudomonas aeruginosa [8]) [µg/mL]	MIC (Enterococcus sp.) [µg/mL]	MIC (Staphylococcus aureus [9]) [µg/mL]	MIC (Escherichia coli [10]) [µg/mL]
CC(C)(C)c1cc(C(C)(C)C)cc(S(=O)(=O)N2CCC[C@H]2C(=O)NCCNC(=N)N)c1.Cl	32	> 100	64	32	8	> 128	> 4	> 128	128						
CC(C)(C)c1cc(C(=O)Nc2ccccc2C(=O)NCCNC(=N)N)cc(C(C)(C)C)c1.Cl		22													
Cc1cc(C(=O)NCCNC(=N)N)ccc1NS(=O)(=O)c1cc(C(C)(C)C)cc(C(C)(C)C)c1.Cl	8	56	8	4	4	32	26	104	> 128	> 128	40	64	32	8	64
CN(c1ccc(C(=O)NCCCN)cc1)S(=O)(=O)c1cc(C(C)(C)C)cc(C(C)(C)C)c1.Cl	8	9	16	16	8	16	2	28	32						
CC(C)(C)c1cc(C(C)(C)C)cc(S(=O)(=O)Nc2cc3ccccc3cc2C(=O)NCCN)c1.Cl	4	22	4	4	2	8	5	21	32	128		32	8	8	32
Cc1cc(C)cc(S(=O)(=O)Nc2ccc(C(=O)NCCNC(=N)N)cc2)c1.Cl	64	> 100	128	64	64	> 128	> 2	> 128	> 128						
CC(C)(C)c1cc(C(C)(C)C)cc(S(=O)(=O)N2CCC(C(=O)NCCNC(=N)N)CC2)c1.Cl	16	> 100	16	16	4	64	8	124	128		80				
CN(c1ccc(C(=O)NCCN)cc1)S(=O)(=O)c1cc(C(C)(C)C)cc(C(C)(C)C)c1.Cl	8	5	16	16	16	16	3	53	32						
CC(C)(C)c1cc(C(C)(C)C)cc(S(=O)(=O)Nc2ccc(C(=O)NCCN)cc2)c1.Cl	16	25	32	32	8	64	2	63	64						
CC(C)(C)c1cc(C(C)(C)C)cc(S(=O)(=O)Nc2ccccc2C(=O)NCCN)c1.Cl	32	10	32	32	16	64	2	56	128	128		128	32	32	128
CC(C)(C)c1cc(C(C)(C)C)cc(S(=O)(=O)Nc2ccccc2C(=O)NCCNC(=N)N)c1.Cl	8	42	4	8	4	32	10	77	64	128		32	32	8	64
CC(C)(C)c1cc(C(C)(C)C)cc(S(=O)(=O)NCc2ccc(C(=O)NCCN)cc2)c1.Cl	8	20	32	16	8	32	6	92	32						
CN(c1cccc(C(=O)NCCN)c1)S(=O)(=O)c1cc(C(C)(C)C)cc(C(C)(C)C)c1.Cl	8	10	16	16	8	16	2	26	32						
CC(C)(C)c1cc(C(C)(C)C)cc(S(=O)(=O)Nc2ccc(CC(=O)NCCN)cc2)c1.Cl	16	20	32	16	16	64	5	73	64						
CC(C)(C)c1cc(C(C)(C)C)cc(S(=O)(=O)Nc2cccc(C(=O)NCCN)c2)c1.Cl	8	16	16	8	8	32	7	58	64						
